The source made the active and inactive calls. No cut-off for these calls is given here.

The target of one data set is T1, Caspase-3 (Homo sapiens) (UniProt P42574).
T1 sequence (whole entry): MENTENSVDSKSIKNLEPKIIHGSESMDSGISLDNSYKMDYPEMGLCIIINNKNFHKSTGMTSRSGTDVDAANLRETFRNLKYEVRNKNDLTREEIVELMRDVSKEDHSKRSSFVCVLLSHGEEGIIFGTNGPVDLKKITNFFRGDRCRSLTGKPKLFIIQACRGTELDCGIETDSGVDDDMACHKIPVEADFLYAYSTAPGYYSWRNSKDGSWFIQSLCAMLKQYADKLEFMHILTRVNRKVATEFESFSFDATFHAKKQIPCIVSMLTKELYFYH
Briefly: Inhibition of human recombinant caspase-3 assessed as fluorescent 7-amido-4-methylcoumarin release using Ac-DEVD-AMC as peptide substrate at <200 uM by fluorometric assay. The method, boiled down:
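Recombinant human caspase-3 (stock 10 U/ml in assay buffer) mixed with inhibitor at various concentrations. Reaction started with AMC substrate at 200 (final). Buffer was 20 mM HEPES, 2 mM EDTA, 0.1% CHAPS, 5 mM DTT, pH 7.4. AMC release followed continuously at 37 °C by fluorescence, excitation 360 nm and emission 460 nm. IC50 determined.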

Data set [1] has as its system Saccharomyces cerevisiae. Put plainly: Growth stimulation in Saccharomyces cerevisiae CG379 transformed with empty vector at 5 to 100 uM after 2 days. Type of data set: organism-based. As to conditions: in vivo, 48 h.
Data set [2] deals with Saccharomyces cerevisiae. Put plainly: Growth stimulation in Saccharomyces cerevisiae CG379 transformed with empty vector at 5 to 50 uM after 2 days. The settings on record: in vivo, 48 h. Type of data set: organism-based.

In the case of `CC[C@H](C)[C@H](NC(=O)OCC1c2ccccc2-c2ccccc21)C(=O)N[C@H](/C=C/S(=O)(=O)c1ccccc1)CC(=O)O`, on Caspase-3 (Homo sapiens), the inhibition result is “inactive”. Still for that read-out and setting: next, `C[C@H](NC(=O)OCc1ccccc1)C(=O)N[C@H](/C=C/S(=O)(=O)c1ccccc1)CC(=O)O`: “inactive”. For the compound `CC(C)[C@H](NC(=O)OCC1c2ccccc2-c2ccccc21)C(=O)N[C@H](/C=C/S(C)(=O)=O)CC(=O)O`, the Activity with Saccharomyces cerevisiae [1] is given as -7%.

Turning to `CC[C@H](C)[C@H](NC(=O)OCc1ccccc1)C(=O)N[C@H](/C=C/S(=O)(=O)c1ccccc1)CC(=O)O`, in the data set with Saccharomyces cerevisiae [1], the Activity is 1.9%. For `C[C@H](NC(=O)OCC1c2ccccc2-c2ccccc21)C(=O)N[C@H](/C=C/S(=O)(=O)c1ccccc1)CC(=O)O`, the inhibition entry at Caspase-3 (Homo sapiens) is “inactive”.

Turning to `CC[C@H](C)[C@H](NC(=O)OCC1c2ccccc2-c2ccccc21)C(=O)N[C@H](/C=C/S(C)(=O)=O)CC(=O)O`, the inhibition result at Caspase-3 (Homo sapiens) is “inactive”.

As to `CC(C)[C@H](NC(=O)OCC1c2ccccc2-c2ccccc21)C(=O)N[C@H](C(=O)N[C@H](/C=C/S(=O)(=O)c1ccccc1)CC(=O)O)C(C)C`, the inhibition entry at Caspase-3 (Homo sapiens) is “inactive”.

On to `CC(C)[C@H](NC(=O)OCc1ccccc1)C(=O)N[C@H](/C=C/S(C)(=O)=O)CC(=O)O`, for which, in the data set with Saccharomyces cerevisiae [1], the Activity is listed as -1%.

Turning to `O=C(O)C[C@@H](/C=C/S(=O)(=O)c1ccccc1)NC(=O)OCC1c2ccccc2-c2ccccc21`, the Activity in the data set on Saccharomyces cerevisiae [1] worked out at 2.8%. As for `C[C@H](NC(=O)OCC1c2ccccc2-c2ccccc21)C(=O)N[C@H](/C=C/S(C)(=O)=O)CC(=O)O`, the inhibition entry at Caspase-3 (Homo sapiens) is “inactive”. `CS(=O)(=O)/C=C/[C@H](CC(=O)O)NC(=O)OCC1c2ccccc2-c2ccccc21`: the Activity with Saccharomyces cerevisiae [1] stood at 1.7%.

Turning to `CC(=O)N[C@@H](CC(=O)O)C(=O)N[C@@H](CCC(=O)O)C(=O)N[C@H](C(=O)N[C@@H](CC(=O)O)C(=O)CCl)C(C)C`, the Activity with Saccharomyces cerevisiae [2] was 1.7%. Take `C[C@H](NC(=O)OCc1ccccc1)C(=O)N[C@H](/C=C/S(C)(=O)=O)CC(=O)O`: the inhibition result at Caspase-3 (Homo sapiens) was “inactive”. With `CC(C)[C@H](NC(=O)OCC1c2ccccc2-c2ccccc21)C(=O)N[C@H](/C=C/S(=O)(=O)c1ccccc1)CC(=O)O`, the Activity in the data set with Saccharomyces cerevisiae [1] is given as 1.3%. The same measure, in the same setting: next, `CC[C@H](C)[C@H](NC(=O)OCc1ccccc1)C(=O)N[C@H](/C=C/S(C)(=O)=O)CC(=O)O`: -3.3%. For `CC(C)[C@H](NC(=O)OCC1c2ccccc2-c2ccccc21)C(=O)N[C@H](C(=O)N[C@H](/C=C/S(C)(=O)=O)CC(=O)O)C(C)C`, on Caspase-3 (Homo sapiens), the inhibition result was “inactive”.

Values taken from ChEMBL document CHEMBL1782044, “Aspartic vinyl sulfones: inhibitors of a caspase-3-dependent pathway” (Eur J Med Chem, 2011).
